Reference: ChEMBL document CHEMBL3259551, “Novel delta opioid receptor agonists with oxazatricyclodecane structure” (ACS Med Chem Lett, 2014)

How the values were obtained:
Mu-type opioid receptor [1] = molecular target: T1, Mu-type opioid receptor (Homo sapiens, UniProt P35372); experiment: Agonist activity at human mu opioid receptor expressed in HEK293 cells by CellKey method relative to DAMDO; format: cell-based
Mus musculus [2] = experiment: Toxicity in mouse assessed as induction of convulsion at 1 to 10 mg/kg, sc; format: organism-based; parameters: dose 1-10 mg/kg, route subcutaneous; settings: in vivo
Method in brief: (§1)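 Mice dosed subcutaneously, then scored in the acetic acid writhing test and watched for convulsive behaviour. […] taken from the dose–response. Antagonist reversal tested with NTI, β-FNA or nor-BNI. Groups compared against saline-treated mice by one-way ANOVA with Bonferroni's test.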

Mus musculus [3] = species on record: Mus musculus; experiment: Selectivity ratio of Ki for mouse mu opioid receptor to Ki for mouse delta opioid receptor
Mus musculus [4] = experiment: Analgesic activity in sc dosed mouse assessed as inhibition of acetic acid-induced writhing treated after 15 mins of acetic acid-challenge; format: functional; method in brief: as §1
[5] = molecular target: T2, Delta-type opioid receptor (Homo sapiens, UniProt P41143); experiment: Agonist activity at human delta opioid receptor expressed in HEK293 cells by CellKey method; format: cell-based
T2 sequence (P41143 whole entry): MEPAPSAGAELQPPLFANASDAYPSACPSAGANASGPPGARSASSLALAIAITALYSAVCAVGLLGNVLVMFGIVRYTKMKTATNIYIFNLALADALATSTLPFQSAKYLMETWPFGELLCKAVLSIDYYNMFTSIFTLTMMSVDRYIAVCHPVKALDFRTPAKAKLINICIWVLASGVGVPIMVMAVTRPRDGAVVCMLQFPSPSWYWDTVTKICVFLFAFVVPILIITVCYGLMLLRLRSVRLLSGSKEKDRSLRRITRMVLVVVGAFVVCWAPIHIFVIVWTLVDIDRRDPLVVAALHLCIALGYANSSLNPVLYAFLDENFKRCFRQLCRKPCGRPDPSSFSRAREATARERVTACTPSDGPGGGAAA
Method in brief: (§2)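 Label-free CellKey impedance biosensor readout of receptor activity in HEK293 cells expressing human MOR, DOR or KOR, run in duplicate. Emax is the % of the response to DAMGO for MOR, SNC80 for DOR and (−)-U-50,488H for KOR.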

[6] = molecular target: T2, Delta-type opioid receptor; experiment: Agonist activity at human delta opioid receptor expressed in CHO cells assessed as [35S]-GTP[gammaS] binding; format: functional, cell-based
Method in brief: (§3)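 Human MOR, DOR or KOR expressed in CHO cells; [35S]GTPγS binding run in duplicate. Emax is the % of the response to DAMDO for MOR, SNC80 for DOR and U-69,593 for KOR.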

[7] = molecular target: T2, Delta-type opioid receptor; experiment: Agonist activity at human delta opioid receptor expressed in HEK293 cells by CellKey method relative to SNC80; format: cell-based; method in brief: as §2
Mu-type opioid receptor [8] = molecular target: T1, Mu-type opioid receptor; experiment: Agonist activity at human mu opioid receptor expressed in CHO cells assessed as [35S]-GTP[gammaS] binding relative to DAMDO; format: cell-based; method in brief: as §3
[9] = molecular target: T3, Kappa-type opioid receptor (Homo sapiens, UniProt P41145); experiment: Agonist activity at human kappa opioid receptor expressed in CHO cells assessed as [35S]-GTP[gammaS] binding relative to U69593; format: functional, cell-based; method in brief: as §3
T3 sequence (P41145 whole entry): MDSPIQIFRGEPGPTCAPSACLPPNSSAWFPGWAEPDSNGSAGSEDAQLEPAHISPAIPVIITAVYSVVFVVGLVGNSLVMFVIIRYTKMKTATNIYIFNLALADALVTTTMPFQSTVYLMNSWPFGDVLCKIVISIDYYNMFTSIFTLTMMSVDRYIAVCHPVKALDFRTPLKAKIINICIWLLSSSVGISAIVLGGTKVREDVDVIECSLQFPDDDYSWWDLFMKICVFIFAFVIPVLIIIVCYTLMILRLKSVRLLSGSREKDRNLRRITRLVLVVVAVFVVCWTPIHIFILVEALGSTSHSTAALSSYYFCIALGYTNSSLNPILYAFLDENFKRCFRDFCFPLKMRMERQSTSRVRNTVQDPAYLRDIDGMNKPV

[10] = molecular target: T3, Kappa-type opioid receptor; experiment: Agonist activity at human kappa opioid receptor expressed in HEK293 cells by CellKey method; format: cell-based
Method in brief: (§4)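 Label-free CellKey impedance biosensor readout of receptor activity in HEK293 cells expressing human MOR, DOR or KOR, run in duplicate.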

[11] = Selectivity ratio of Ki for guinea pig kappa opioid receptor to Ki for mouse delta opioid receptor
Mu-type opioid receptor [12] = molecular target: T1, Mu-type opioid receptor; experiment: Agonist activity at human mu opioid receptor expressed in HEK293 cells by CellKey method; format: cell-based; method in brief: as §4
[13] = molecular target: Delta-type opioid receptor (Mus musculus, UniProt P32300); experiment: Displacement of [3H]DPDPE from delta opioid receptor in mouse whole brain […] membrane; format: tissue-based
Sequence of Delta-type opioid receptor (Mus musculus, UniProt P32300) (P32300 whole entry): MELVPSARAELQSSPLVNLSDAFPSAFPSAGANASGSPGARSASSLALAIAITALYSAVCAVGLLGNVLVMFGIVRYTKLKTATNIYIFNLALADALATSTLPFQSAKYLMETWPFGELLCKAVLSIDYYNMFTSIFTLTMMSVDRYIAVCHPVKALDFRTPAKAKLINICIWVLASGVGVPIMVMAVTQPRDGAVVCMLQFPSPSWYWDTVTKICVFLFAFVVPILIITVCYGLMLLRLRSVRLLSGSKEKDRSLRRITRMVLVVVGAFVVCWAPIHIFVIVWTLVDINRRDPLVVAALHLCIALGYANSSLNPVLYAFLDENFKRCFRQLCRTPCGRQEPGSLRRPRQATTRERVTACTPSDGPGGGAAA
Method in brief: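 Competitive binding run in duplicate. MOR used [3H]DAMGO and DOR used [3H]DPDPE, both on mouse whole-brain membranes without cerebellum.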

[14] = molecular target: T2, Delta-type opioid receptor; experiment: Agonist activity at human delta opioid receptor expressed in CHO cells assessed as [35S]-GTP[gammaS] binding relative to SNC80; format: functional, cell-based; method in brief: as §3
[15] = molecular target: T3, Kappa-type opioid receptor; experiment: Agonist activity at human kappa opioid receptor expressed in HEK293 cells by CellKey method relative to (-)U50488H; format: cell-based; method in brief: as §2
[16] = molecular target: Kappa-type opioid receptor (Cavia porcellus, UniProt P41144); experiment: Displacement of [3H]U69593 from kappa opioid receptor in guinea pig cerebellum membrane
Sequence of Kappa-type opioid receptor (Cavia porcellus, UniProt P41144) (P41144 whole entry): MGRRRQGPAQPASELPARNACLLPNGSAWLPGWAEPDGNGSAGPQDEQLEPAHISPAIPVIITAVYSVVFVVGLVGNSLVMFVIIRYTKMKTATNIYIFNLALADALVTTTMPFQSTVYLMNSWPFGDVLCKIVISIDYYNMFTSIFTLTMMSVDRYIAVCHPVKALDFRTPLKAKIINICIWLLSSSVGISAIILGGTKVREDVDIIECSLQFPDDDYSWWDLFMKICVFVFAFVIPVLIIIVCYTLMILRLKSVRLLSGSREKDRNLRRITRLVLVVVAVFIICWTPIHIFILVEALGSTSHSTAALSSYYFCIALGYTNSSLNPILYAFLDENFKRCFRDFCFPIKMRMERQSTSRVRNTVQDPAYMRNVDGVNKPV
Method in brief: (§5)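 Competitive binding run in duplicate. MOR used [3H]DAMGO and DOR used [3H]DPDPE, both on mouse whole-brain membranes without cerebellum. KOR used [3H]U-69,593 on guinea pig cerebellum membranes.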

[17] = molecular target: T3, Kappa-type opioid receptor; experiment: Agonist activity at human kappa opioid receptor expressed in CHO cells assessed as [35S]-GTP[gammaS] binding; format: functional, cell-based; method in brief: as §3
Mu-type opioid receptor [18] = molecular target: T1, Mu-type opioid receptor; experiment: Agonist activity at human mu opioid receptor expressed in CHO cells assessed as [35S]-GTP[gammaS] binding; format: cell-based; method in brief: as §3
Mu-type opioid receptor [19] = molecular target: Mu-type opioid receptor (Mus musculus, UniProt P42866); experiment: Displacement of [3H]DAMGO from mu opioid receptor in mouse whole brain […] membrane; format: tissue-based; method in brief: as §5
Sequence of Mu-type opioid receptor (Mus musculus, UniProt P42866) (P42866 whole entry): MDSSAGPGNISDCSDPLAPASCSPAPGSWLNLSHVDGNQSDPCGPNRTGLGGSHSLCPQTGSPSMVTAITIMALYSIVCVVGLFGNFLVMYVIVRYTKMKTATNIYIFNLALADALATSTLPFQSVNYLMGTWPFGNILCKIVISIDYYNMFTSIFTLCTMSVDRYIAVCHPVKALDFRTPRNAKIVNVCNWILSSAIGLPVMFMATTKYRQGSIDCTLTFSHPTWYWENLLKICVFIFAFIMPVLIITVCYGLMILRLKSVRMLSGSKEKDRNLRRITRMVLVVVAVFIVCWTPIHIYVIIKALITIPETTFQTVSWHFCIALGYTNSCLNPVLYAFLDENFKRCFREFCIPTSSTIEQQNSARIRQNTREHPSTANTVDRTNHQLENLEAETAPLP

T1 sequence (P35372 whole entry): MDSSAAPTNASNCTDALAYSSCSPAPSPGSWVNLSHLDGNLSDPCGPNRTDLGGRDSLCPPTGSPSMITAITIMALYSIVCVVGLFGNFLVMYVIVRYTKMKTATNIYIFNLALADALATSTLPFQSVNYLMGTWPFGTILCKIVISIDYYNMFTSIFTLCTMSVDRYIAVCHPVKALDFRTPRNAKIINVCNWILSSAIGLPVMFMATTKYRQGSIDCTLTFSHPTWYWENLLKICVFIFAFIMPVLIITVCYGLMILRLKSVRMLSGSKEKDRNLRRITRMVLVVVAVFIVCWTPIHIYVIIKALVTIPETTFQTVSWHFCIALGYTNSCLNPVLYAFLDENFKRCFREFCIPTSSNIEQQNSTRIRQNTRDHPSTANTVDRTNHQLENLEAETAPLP

| Structure (SMILES) | Emax (Mu-type opioid receptor [1]) [%] | Activity (Mus musculus [2]) | Ratio Ki (Mus musculus [3]) | inhibition (Mus musculus [4]) | ED50 (Mus musculus [4]; 0.25 h) [mg/kg] | EC50 [5] [nM] | EC50 [6] [nM] | Emax [7] [%] | Emax (Mu-type opioid receptor [8]) [%] | Emax [9] [%] | EC50 [10] [nM] | Ratio Ki [11] | EC50 (Mu-type opioid receptor [12]) [nM] | Ki [13] [nM] | Emax [14] [%] | Emax [15] [%] | Ki [16] [nM] | EC50 [17] [nM] | EC50 (Mu-type opioid receptor [18]) [nM] | Ki (Mu-type opioid receptor [19]) [nM] |
| --- | --- | --- | --- | --- | --- | --- | --- | --- | --- | --- | --- | --- | --- | --- | --- | --- | --- | --- | --- | --- |
| CN1CC[C@@]23c4c5ccc(O)c4OCO[C@]46CC[C@@]2(O[C@H](C(=O)N4Cc2ccccc2)[C@H]63)[C@H]1C5 | 36.1 | Non-toxic | 12 | Dose-dependent effect | 5.26 | 141 | 11 | 138 | 110 | 83.6 | 307 | 103 | 1350 | 1.94 | 112 | 79.2 | 200 | 478 | 113 | 23.3 |
| COc1ccc2c(c1O)[C@]13CCN(CC4CC4)[C@H](C2)[C@]12CC[C@]1(O)[C@H]3[C@H](O2)C(=O)N1Cc1ccccc1 | – | – | 0.27 | – | – | – | – | – | – | – | – | 1.4 | – | 175 | – | – | 248 | – | – | 47.7 |
| C=CCN1CC[C@@]23c4c5ccc(O)c4OCO[C@]46CC[C@@]2(O[C@H](C(=O)N4Cc2ccccc2)[C@H]63)[C@H]1C5 | 11.3 | – | 55.8 | – | – | 2 | 6.5 | 77.2 | 5.4 | 74 | – | 46.2 | 5.1 | 1.23 | 94.6 | – | 56.6 | 231 | 2.7 | 68.4 |
| C=CCN1C[C@H](C)N([C@H](c2ccc(C(=O)N(CC)CC)cc2)c2cccc(OC)c2)C[C@H]1C [SNC-80] | 6.8 | – | – | – | – | – | – | – | – | – | – | – | – | – | – | 5.9 | > 1000 | – | – | 695 |
| CC(C)CN1CC[C@@]23c4c5ccc(O)c4OCO[C@]46CC[C@@]2(O[C@H](C(=O)N4Cc2ccccc2)[C@H]63)[C@H]1C5 | 12.2 | – | 26.6 | – | – | 140 | 15.6 | 130 | 8.4 | 65.6 | 333 | 17 | 400 | 7 | 96.4 | 57.9 | 119 | 760 | 223 | 186 |
| O=C1[C@H]2O[C@@]34CC[C@@]5(OCOc6c(O)ccc7c6[C@@]3(CCN(CC3CC3)[C@@H]4C7)[C@H]25)N1CCc1ccccc1 | 4.8 | – | 1.5 | – | – | 0.62 | 0.41 | 90.6 | 19.7 | 51.2 | 2.4 | 1.7 | 5.2 | 1.16 | 103 | 75.8 | 1.94 | 3.9 | 2.1 | 1.75 |
| O=C1[C@H]2O[C@@]34CC[C@@]5(OCOc6c(O)ccc7c6[C@@]3(CCN(CC3CC3)[C@@H]4C7)[C@H]25)N1Cc1ccccc1 | 9.6 | – | 10 | – | – | 1.54 | 1.1 | 88.7 | 13.7 | 69.1 | 39.8 | 16.4 | 1.8 | 0.313 | 92.8 | 50.5 | 5.14 | 80.5 | 2.8 | 3.14 |
| O=C1[C@H]2O[C@@]34CC[C@@]5(OCOc6c(O)ccc7c6[C@@]3(CCN(CC3CC3)[C@@H]4C7)[C@H]25)N1c1ccccc1 | 8.8 | – | 8.6 | – | – | 0.39 | 0.98 | 123 | 25.6 | 42.9 | 1.2 | 3.2 | 1.2 | 0.534 | 118 | 80.4 | 1.69 | 6.5 | 9 | 4.61 |
| O=C1[C@H]2O[C@@]34CC[C@@]5(OCOc6c(O)ccc7c6[C@@]3(CCN(CCc3ccccc3)[C@@H]4C7)[C@H]25)N1Cc1ccccc1 | 40.2 | – | 17.7 | – | – | 20.5 | 9.2 | 108 | 83 | – | 12500 | 227 | 639 | 2.59 | 115 | 22.6 | 588 | – | 2.3 | 45.9 |
